Tested on: HEK-293T
Experiment: Multiplex assay against HEK293T;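 for Population Tubulin-Different-Phenotype (%): share of the cells with healthy nuclei that show this phenotype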
Format: toxicity, cell-based
Conditions: human
Method in brief: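 Tubulin, mitochondrial-mass and membrane-permeability phenotypes are per cents of healthy-nucleus cells. Cells were gated by CellPathfinder machine learning into Hoechst high-intensity objects or normal cells, normal cells into healthy, pyknosed or fragmented nuclei, and pyknosed cells into mitotic or apoptotic. Before that, live cells stained at seeding with Hoechst33342, BioTracker Green Microtubule Cytoskeleton Dye, MitoTracker Red and Annexin V Alexa Fluor 680 were imaged on a CQ1 microscope at 37°C and 5% CO2 after compound addition.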

[1] = 12 h, 1 µM, compound concentration 1 uM, replicate 1
[2] = 12 h, 1 µM, compound concentration 1 uM, replicate 2
[3] = 12 h, 10 µM, compound concentration 10 uM, replicate 1
[4] = 12 h, 10 µM, compound concentration 10 uM, replicate 2
[5] = 24 h, 1 µM, compound concentration 1 uM, replicate 1
[6] = 24 h, 1 µM, compound concentration 1 uM, replicate 2
[7] = 24 h, 10 µM, compound concentration 10 uM, replicate 1
[8] = 24 h, 10 µM, compound concentration 10 uM, replicate 2

Cc1c(Nc2ccc(S(=O)(=O)N3CCN(C)CC3)cc2F)nc2ccc(Nc3cnn(C4CC4)c3)cn2c1=O
Population Apoptotic (%) [1]: 17% | Population Fragmented Nuclei (%) [1]: 13% | Population Healthy Nuclei (%) [1]: 52% | Population Hoechst High Intensity Objects (%) [1]: 16% | Population Membrane Permeable-Phenotype (%) [1]: 15% | Population Mitochondria Different-Phenotype (%) [1]: 11% | Population Mitotic Cells (%) [1]: 82% | Population Normal (%) [1]: 83% | Population Pyknosed Nuclei (%) [1]: 33% | Population Tubulin-Different-Phenotype (%) [1]: 47% | Total Cell Count [1]: 566 | Population Apoptotic (%) [2]: 11% | Population Fragmented Nuclei (%) [2]: 3% | Population Healthy Nuclei (%) [2]: 83% | Population Hoechst High Intensity Objects (%) [2]: 3% | Population Membrane Permeable-Phenotype (%) [2]: 14% | Population Mitochondria Different-Phenotype (%) [2]: 29% | Population Mitotic Cells (%) [2]: 88% | Population Normal (%) [2]: 96% | Population Pyknosed Nuclei (%) [2]: 12% | Population Tubulin-Different-Phenotype (%) [2]: 73% | Total Cell Count [2]: 888 | Population Apoptotic (%) [3]: 17% | Population Fragmented Nuclei (%) [3]: 11% | Population Healthy Nuclei (%) [3]: 73% | Population Hoechst High Intensity Objects (%) [3]: 8% | Population Membrane Permeable-Phenotype (%) [3]: 4% | Population Mitochondria Different-Phenotype (%) [3]: 4% | Population Mitotic Cells (%) [3]: 82% | Population Normal (%) [3]: 91% | Population Pyknosed Nuclei (%) [3]: 15% | Population Tubulin-Different-Phenotype (%) [3]: 4% | Total Cell Count [3]: 791 | Population Apoptotic (%) [4]: 4% | Population Fragmented Nuclei (%) [4]: 6% | Population Healthy Nuclei (%) [4]: 89% | Population Hoechst High Intensity Objects (%) [4]: 2% | Population Membrane Permeable-Phenotype (%) [4]: 2% | Population Mitochondria Different-Phenotype (%) [4]: 10% | Population Mitotic Cells (%) [4]: 95% | Population Normal (%) [4]: 97% | Population Pyknosed Nuclei (%) [4]: 4% | Population Tubulin-Different-Phenotype (%) [4]: 7% | Total Cell Count [4]: 1683 | Population Apoptotic (%) [5]: 27% | Population Fragmented Nuclei (%) [5]: 16% | Population Healthy Nuclei (%) [5]: 60% | Population Hoechst High Intensity Objects (%) [5]: 11% | Population Membrane Permeable-Phenotype (%) [5]: 21% | Population Mitochondria Different-Phenotype (%) [5]: 9% | Population Mitotic Cells (%) [5]: 72% | Population Normal (%) [5]: 88% | Population Pyknosed Nuclei (%) [5]: 23% | Population Tubulin-Different-Phenotype (%) [5]: 65% | Total Cell Count [5]: 536 | Population Apoptotic (%) [6]: 12% | Population Fragmented Nuclei (%) [6]: 6% | Population Healthy Nuclei (%) [6]: 85% | Population Hoechst High Intensity Objects (%) [6]: 5% | Population Mitochondria Different-Phenotype (%) [6]: 16% | Population Mitotic Cells (%) [6]: 87% | Population Normal (%) [6]: 94% | Population Pyknosed Nuclei (%) [6]: 7% | Population Tubulin-Different-Phenotype (%) [6]: 83% | Total Cell Count [6]: 1100 | Population Apoptotic (%) [7]: 16% | Population Fragmented Nuclei (%) [7]: 8% | Population Healthy Nuclei (%) [7]: 85% | Population Hoechst High Intensity Objects (%) [7]: 4% | Population Membrane Permeable-Phenotype (%) [7]: 9% | Population Mitochondria Different-Phenotype (%) [7]: 3% | Population Mitotic Cells (%) [7]: 83% | Population Normal (%) [7]: 95% | Population Pyknosed Nuclei (%) [7]: 6% | Population Tubulin-Different-Phenotype (%) [7]: 8% | Total Cell Count [7]: 922 | Population Apoptotic (%) [8]: 0% | Population Fragmented Nuclei (%) [8]: 18% | Population Healthy Nuclei (%) [8]: 79% | Population Hoechst High Intensity Objects (%) [8]: 3% | Population Membrane Permeable-Phenotype (%) [8]: 7% | Population Mitochondria Different-Phenotype (%) [8]: 2% | Population Mitotic Cells (%) [8]: 100% | Population Normal (%) [8]: 96% | Population Pyknosed Nuclei (%) [8]: 2% | Population Tubulin-Different-Phenotype (%) [8]: 10% | Total Cell Count [8]: 2721

NC(=O)c1ccc2nc(-c3ccc(C4(N)CCC4)cc3)c(-c3ccccc3)n2n1 [BAY-1125976]
Population Apoptotic (%) [1]: 22% | Population Healthy Nuclei (%) [1]: 67% | Population Hoechst High Intensity Objects (%) [1]: 16% | Population Mitochondria Different-Phenotype (%) [1]: 12% | Population Mitotic Cells (%) [1]: 77% | Population Normal (%) [1]: 83% | Population Pyknosed Nuclei (%) [1]: 17% | Population Tubulin-Different-Phenotype (%) [1]: 26% | Total Cell Count [1]: 688 | Population Apoptotic (%) [2]: 10% | Population Fragmented Nuclei (%) [2]: 4% | Population Healthy Nuclei (%) [2]: 87% | Population Hoechst High Intensity Objects (%) [2]: 4% | Population Mitochondria Different-Phenotype (%) [2]: 17% | Population Mitotic Cells (%) [2]: 89% | Population Normal (%) [2]: 95% | Population Tubulin-Different-Phenotype (%) [2]: 38% | Total Cell Count [2]: 1223 | Population Apoptotic (%) [3]: 19% | Population Fragmented Nuclei (%) [3]: 17% | Population Healthy Nuclei (%) [3]: 62% | Population Hoechst High Intensity Objects (%) [3]: 15% | Population Mitochondria Different-Phenotype (%) [3]: 5% | Population Mitotic Cells (%) [3]: 80% | Population Normal (%) [3]: 84% | Population Pyknosed Nuclei (%) [3]: 19% | Population Tubulin-Different-Phenotype (%) [3]: 5% | Total Cell Count [3]: 611 | Population Apoptotic (%) [4]: 12% | Population Fragmented Nuclei (%) [4]: 7% | Population Healthy Nuclei (%) [4]: 87% | Population Hoechst High Intensity Objects (%) [4]: 2% | Population Mitochondria Different-Phenotype (%) [4]: 8% | Population Mitotic Cells (%) [4]: 87% | Population Normal (%) [4]: 97% | Population Pyknosed Nuclei (%) [4]: 4% | Total Cell Count [4]: 1764 | Population Apoptotic (%) [5]: 32% | Population Hoechst High Intensity Objects (%) [5]: 15% | Population Mitochondria Different-Phenotype (%) [5]: 9% | Population Mitotic Cells (%) [5]: 67% | Population Normal (%) [5]: 84% | Population Pyknosed Nuclei (%) [5]: 10% | Population Tubulin-Different-Phenotype (%) [5]: 44% | Total Cell Count [5]: 691 | Population Apoptotic (%) [6]: 10% | Population Fragmented Nuclei (%) [6]: 19% | Population Healthy Nuclei (%) [6]: 76% | Population Hoechst High Intensity Objects (%) [6]: 4% | Population Mitochondria Different-Phenotype (%) [6]: 5% | Population Mitotic Cells (%) [6]: 89% | Population Normal (%) [6]: 95% | Population Pyknosed Nuclei (%) [6]: 3% | Population Tubulin-Different-Phenotype (%) [6]: 42% | Total Cell Count [6]: 1875 | Population Apoptotic (%) [7]: 26% | Population Healthy Nuclei (%) [7]: 77% | Population Hoechst High Intensity Objects (%) [7]: 11% | Population Mitochondria Different-Phenotype (%) [7]: 4% | Population Mitotic Cells (%) [7]: 73% | Population Normal (%) [7]: 88% | Population Pyknosed Nuclei (%) [7]: 8% | Population Tubulin-Different-Phenotype (%) [7]: 8% | Total Cell Count [7]: 699 | Population Apoptotic (%) [8]: 6% | Population Fragmented Nuclei (%) [8]: 23% | Population Healthy Nuclei (%) [8]: 74% | Population Hoechst High Intensity Objects (%) [8]: 3% | Population Mitochondria Different-Phenotype (%) [8]: 1% | Population Mitotic Cells (%) [8]: 93% | Population Normal (%) [8]: 96% | Population Pyknosed Nuclei (%) [8]: 2% | Population Tubulin-Different-Phenotype (%) [8]: 6% | Total Cell Count [8]: 3086

From ChEMBL document CHEMBL4689842, “EUbOPEN Chemogenomics Library wave 1” (2021)
